The target of series [1] is T-cell surface glycoprotein CD4 (Homo sapiens, UniProt P01730). The series is described as follows: Binding affinity to signal peptide of human CD4-YFP expressed in CHO-K1 cells assessed down-modulation of CD4 surface expression incubated for 24 hrs by flow cytometry. In kind it is cell-based. A digest of the protocol: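 CHO cells stably expressing human CD4 C-terminally fused to YFP were exposed 24 h at 37 °C to 1:5 serial dilutions, washed, fixed in 1% formaldehyde and analysed by flow cytometry (488 nm laser). YFP MFI, minus non-transfected background, was expressed as % of untreated controls. IC50 is the concentration giving 50% down-modulation. Mean ± SD, n = 3.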

Series [2] concerns Human immunodeficiency virus 1. The series is described as follows: Antiviral activity against HIV-1 NL4-3 infected in human MT-4 cells assessed as inhibition of viral replication by measuring inhibition of cell viability preincubated with cells for 15 mins followed by viral infection and measured after 4 days by MTS/PES assay. In kind it is functional, organism-based. The following applies: Human immunodeficiency virus 1, NL4-3, MT4. A digest of the protocol: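 HIV-1 NL4.3 (30 pg/well) was then added at 37 °C. After 4 days, viability was read by MTS/PES (absorbance 490 and 700 nm) and the IC50 for viral replication was calculated. Mean ± SD, n = 2 or 3.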

The subject of series [3] is MT4. The series is described as follows: Cytotoxicity against human MT-4 cells assessed as inhibition of cell viability incubated for 48 hrs by MTS/PES assay. The format is cell-based. The following applies: mt4, 48 h. A digest of the protocol: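 Cytotoxicity: 10^4 MT-4 cells/well in DMEM with 10% FBS and 10 mM HEPES were exposed to compounds 48 h at 37 °C. CC50 was derived from the drop in viability measured by MTS/PES.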

Series [4] is described as follows: Thermodynamic solubility of the compound in aqueous PBS buffer at pH 7.4 incubated for 72 hrs by shake flask method based UV-Vis absorption spectroscopy. In kind it is physicochemical. The following applies: read-out: Therm_solubility. A digest of the protocol:
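Shake-flask method: 3–5 mg compound in 5 mL PBS pH 7.4 was agitated 72 h, with excess solid checked at 24 and 48 h. The solution was then filtered and the filtrate quantified by UV-Vis standard addition with Beer–Lambert. ε came from five-concentration methanol calibrations at λmax, fitted by linear least squares.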

Series [5] can be described thus: Kinetic solubility of the compound in aqueous PBS buffer at H 7.4/2.5% DMSO incubated for 1 hr by nephelometry. The format is physicochemical. The following applies: aqueous PBS buffer with 2.5% DMSO, pH 7.4, read-out: Kinetic_solubility. A digest of the protocol:
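Compound from a 20 mM DMSO stock was diluted into PBS pH 7.4 at a constant 2.5% DMSO, then two-fold serially diluted in quadruplicate, with extra intermediate concentrations. Plates were shaken 2 min, held 1 h at 37 °C and shaken 3 min before nephelometry. Blank-subtracted scattering onset defined kinetic solubility.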

Series [6] relates to CD4 (surface expression down-modulation). The series is described as follows: Therapeutic index, ratio of CC50 for human MT-4 cells to IC50 for human CD4-YFP expressed in CHO-K1 cells assessed down-modulation of CD4 surface expression incubated for 24 hrs by flow cytometry. The following applies: read-out: Ratio CC50/IC50. In kind it is toxicity, cell-based.

pIC50: −log10 of the molar value.

Results on 15 molecules are retold here after ChEMBL document CHEMBL4673284, “Syntheses and anti-HIV and human cluster of differentiation 4 (CD4) down-modulating potencies of pyridine-fused cyclotriazadisulfonamide (CADA) compounds” (Bioorg Med Chem, 2020).

Consider `C=C1CN(S(=O)(=O)c2ccc(C)cc2)CCc2cc(OC)cc(n2)CCN(S(=O)(=O)c2ccc(C)cc2)C1.Cl`, for which the pIC50 in series [1] was 5.73; in series [2], 4.90. In series [3], the CC50 was above 100000 nM. For the same molecule, the solubility thermodynamic at 72 h in series [4] was 28 µM. Besides, the solubility kinetic at 1 h in series [5] turned out to be 64 µM.
Regarding `C=C1CN(S(=O)(=O)c2ccc(C)cc2)CCc2cc(OCc3ccccc3)cc(n2)CCN(S(=O)(=O)c2ccc(C)cc2)C1`, the pIC50 in series [1] was 6.38; in series [2], 5.66. Moreover, the CC50 in series [3] was above 100000 nM.
On to `C=C1CN(S(=O)(=O)c2ccc(C)cc2)CCc2cc(OCC3CCCCC3)cc(n2)CCN(S(=O)(=O)c2ccc(C)cc2)C1.Cl`, for which the results for the pIC50 in series [1] and in series [2] were 6.89 and 6.03, respectively. Moreover, the CC50 in series [3] was above 100000 nM. For the same molecule, the solubility kinetic at 1 h in series [5] came out at 65 µM.
In the same order, the values of `C=C1CN(S(=O)(=O)c2ccc(C)cc2)CCc2cc(-c3ccccc3)cc(n2)CCN(S(=O)(=O)c2ccc(C)cc2)C1.Cl` are 6.13, 5.61, above 100000 nM and 61 µM.
Turning to `Br.C=C1CN(S(=O)(=O)c2ccc(C)cc2)CCc2cc(O)cc(n2)CCN(S(=O)(=O)c2ccc(C)cc2)C1`, the pIC50 was 5.03 in series [1] and below 4.30 in series [2]. The CC50 in series [3] is above 100000 nM. In addition, the solubility thermodynamic at 72 h in series [4] worked out at 27 µM.
On to `C=C1CN(S(=O)(=O)c2ccc(C)cc2)CCc2cc(CCCC)cc(n2)CCN(S(=O)(=O)c2ccc(C)cc2)C1`, for which the pIC50 in series [1] was 6.27; in series [2] it was 5.62. For the same molecule, in series [3], the CC50 amounted to 65800 nM. In series [6], the selectivity ratio at 24 h is above 100.
With `C=C1CN(S(=O)(=O)c2ccc(C)cc2)CCc2cc(CC)cc(n2)CCN(S(=O)(=O)c2ccc(C)cc2)C1`, the values for the pIC50 in series [1] and in series [2] were 6.07 and 5.47, respectively. Also, in series [3], the CC50 is above 100000 nM.
Consider `C=C1CN(S(=O)(=O)c2ccc(C)cc2)CCc2cc(CCC)cc(n2)CCN(S(=O)(=O)c2ccc(C)cc2)C1.Cl`, for which the pIC50 in series [1] was 6.08; in series [2] it was 5.55. Moreover, the half-maximal cytotoxic concentration (CC50) in series [3] was above 100000 nM. Also, the solubility thermodynamic at 72 h in series [4] turned out to be 18 µM.
For `C=C1CN(S(=O)(=O)c2ccc(C)cc2)CCc2cc(OCC)cc(n2)CCN(S(=O)(=O)c2ccc(C)cc2)C1.Cl`, the pIC50 in series [1] is 5.82; in series [2] it was 4.98. Besides, the CC50 in series [3] was above 100000 nM. Besides, in series [5], the solubility kinetic at 1 h is 54 µM.
For the molecule `C=C1CN(S(=O)(=O)c2ccc(C)cc2)CCc2cccc(n2)CCN(S(=O)(=O)c2ccc(C)cc2)C1`, the pIC50 in series [1] was 5.55; in series [2] it was below 4.30. Also, the CC50 in series [3] is above 100000 nM.
Take `C=C1CN(S(=O)(=O)c2ccc(C)cc2)CCc2cc(C(C)(C)C)cc(n2)CCN(S(=O)(=O)c2ccc(C)cc2)C1.Cl`: the pIC50 in series [1] was 6.02; in series [2], 5.57. The CC50 in series [3] was above 100000 nM. Moreover, the solubility thermodynamic at 72 h in series [4] was found to be 20 µM.
On to `C=C1CN(S(=O)(=O)c2ccc(C)cc2)CCc2cc(C)cc(n2)CCN(S(=O)(=O)c2ccc(C)cc2)C1`, for which the pIC50 in series [1] was 5.78; in series [2] it was below 4.30. For the same molecule, the CC50 in series [3] was above 100000 nM.
For `C=C1CN(S(=O)(=O)c2ccc(C)cc2)CCc2cc(CC(C)C)cc(n2)CCN(S(=O)(=O)c2ccc(C)cc2)C1.Cl`, the pIC50 in series [1] is 6.18; in series [2], 5.64. For the same molecule, the CC50 in series [3] turned out to be 87900 nM. In addition, the selectivity ratio at 24 h in series [6] is above 100. In series [4], the solubility thermodynamic at 72 h came to 29 µM.
Consider `C=C1CN(S(=O)(=O)c2ccc(N(C)C)cc2)CCc2cc(CC)cc(n2)CCN(S(=O)(=O)c2ccc(N(C)C)cc2)C1`, for which the pIC50 in series [1] is 6.66; in series [2], 5.96. Besides, in series [3], the CC50 was above 100000 nM.
Turning to `C=C1CN(S(=O)(=O)c2ccc(C)cc2)CCCN(Cc2ccccc2)CCCN(S(=O)(=O)c2ccc(C)cc2)C1.Cl` [CYCLOTRIAZADISULFONAMIDE HYDROCHLORIDE], the pIC50 in series [1] was 6.48; in series [2] it was 5.77. The CC50 in series [3] was above 100000 nM. The solubility thermodynamic at 72 h in series [4] is 11 µM. Besides, the solubility kinetic at 1 h in series [5] was determined as 43 µM.

As a reminder, the pIC50 is the IC50 on a negative log10 scale, so that one unit is a factor of ten. Broadly, the CC50 is the concentration that lowers cell viability or growth by half.
